The target of this assay is T1, recombinant mouse Nape-pld (Mus musculus, UniProt Q8BH82).
T1 sequence (Q8BH82 1-396): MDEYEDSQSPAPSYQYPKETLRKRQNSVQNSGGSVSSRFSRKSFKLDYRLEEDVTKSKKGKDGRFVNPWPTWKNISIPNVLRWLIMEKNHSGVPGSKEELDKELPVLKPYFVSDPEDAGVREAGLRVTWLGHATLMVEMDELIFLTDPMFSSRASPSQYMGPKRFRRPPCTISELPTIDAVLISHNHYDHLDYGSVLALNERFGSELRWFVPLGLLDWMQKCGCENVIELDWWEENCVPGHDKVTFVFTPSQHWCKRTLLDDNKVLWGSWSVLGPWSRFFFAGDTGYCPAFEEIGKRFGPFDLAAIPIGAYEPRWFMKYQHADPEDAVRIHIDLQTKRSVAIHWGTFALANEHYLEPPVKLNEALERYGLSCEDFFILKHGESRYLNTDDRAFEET
The experiment in a line: VU534 competition assays with compounds known to bind Nape-pld. Format: biochemical. The conditions noted are these: for Effect on Nape-pld activity (compound alone): in presence of 0.4% NOG, 100 μM PE, 1 mM DCA. The procedure, abridged:
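Enzyme (final 0.4 μg, 50 mM Tris, 0.4% N-octylglucoside) was preincubated with vehicle or a competitor for 30 min: dioleoyl-PE 100 μM, deoxycholic acid 1 mM, bithionol 3 μM or LEI-401 30 μM. Alternatively, 15 μM of an analog was used for 5 min. Graded test compound followed for 60 min, then flame-NAPE (0.5 μM) plus N-oleoyl-PE (9.5 μM). The 5-min fluorescence change was normalized to vehicle, 0 μM.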

Molecules are shown by their SMILES.

Results on 3 compounds are retold here after article PMC10443532 (ACS Chemical Biology, 2023).

In the case of `CCCCCCCC/C=C\CCCCCCCC(=O)OC[C@H](COP(=O)(O)OCCN)OC(=O)CCCCCCC/C=C\CCCCCCCC` [PE, dioleoylphosphatidylethanolamine], the “Effect on Nape-pld activity (compound alone)” value was “slight, but nonsignificant trend for inhibition”. As for `O=C(NCC1CC1)c1cc(N2CC[C@H](O)C2)nc(N2CCC[C@@H](c3ccccc3)C2)n1` [LEI-401], the “Effect on ability of 5 μM VU534 to activate Nape-pld” value (graded concentrations of LEI-401 or VU233, flame-NAPE (Figure S5)) is “reduced the ability of 5 μM VU534 to activate Nape-pld in a concentration-dependent manner”. For `C[C@H](CCC(=O)O)[C@H]1CC[C@H]2[C@@H]3CC[C@@H]4C[C@H](O)CC[C@]4(C)[C@H]3C[C@H](O)[C@]12C` [DCA, deoxycholic acid], the “Effect on Nape-pld activity (compound alone)” value is reported as “slight, but nonsignificant trend for inhibition”.
